According to the RNAGym collection of RNA variant scans (doi:10.1126/science.aae0568):
This sample holds only a part of the variants without activity.

B1: tRNA (parent)
chain: GUUCCGUUGGCGUAAUGGUAACGCGUCUCCCUCCUAAGGAGAAGACUGCGGGUUCGAGUCCCGUACGGAACG

Variants of: B1
Assay: yeast fitness relative to wild type (ratio to wild type); higher = fitter; tRNA-Arg(CCU), competitive growth, 37 C, YPD
How it was run: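 Gene amplicons from the start population and from each of six end populations were read by 100-nucleotide paired-end sequencing. Those end populations came from pooled Saccharomyces cerevisiae strains carrying tRNA-Arg(CCU) gene variants at the native locus, competed in YPD at 37°C for 24 hours. Fitness relative to wild type was worked out from changes in genotype frequencies. Genotypes needed ≥ 100 starting reads, and estimates < 0.5 were set to 0.5.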

Row | Variant | yeast fitness
1 | GUUCCGUUGGCGUAAUGGGAAUGCGUCUCCUUCCUAAGGUGAAGACUGCGGGUUCGAGUCCCGUCCGAAACG | ≤ 0.5
2 | GUUCCGUUGGCGUAAUGGGAACGCGUCUCCAUCCAAAGGAGAAGACUGCGGGUUGGACUCCCGUACGGAACG | 0.519
3 | GUUCCGUUGGCGUAAUGGGAACGCGUCUUCCUCCUAAGGAGAAGACUGUGGGUUCGAGUCCCGUACGGAACG | ≤ 0.5
4 | GUUCCGUUGGCGUAAUGGGAUCGCGUCUGCCUCCUAUGGAGAAGACUGCGGGUUCGAGUCCCGUACGGAACG | ≤ 0.5
5 | GUUCCGUUGGCGUAAUGGGAACGCGUCUCCCUCUUAAGGAGAAGACUGCGGGUUCGAGUCCCGUACGCAACG | 0.591
6 | GUUCCGUUGGCGUAAUGGGAACGCGUCUCACUCCUAAGGAGAAGACUGUGGGUUCGAGUCCCGUACGGAACG | 0.602
7 | GUUCCGUUGGCGUAAUGGCAACGCGUCUCCCCCCUAAGGAGAAGACUGCGGGUUCGAGUCCCGAACGGAACG | 0.501
8 | GUUCCGUUGGCGUAAUGGGAACGCGUCUCCCUCCUAAGGAGAAGAAUGCGGGUUCGAGUCCCGUACGGAACG | 0.932
9 | GUUCCGUUGGCGUAAUGGGAACGCGUCUCCCUCCUAAGGAGAAGAUUGCGGGUUCGAGUCCCGUACGGAACG | 0.962
10 | GUUCCGUUGGCGUAAUGGGAACGCGUCUCCCUCCUAAGGAGUAGAUUGCGGGUUCGAGUCCCGUACGGAACG | 0.569
11 | GUUCCGUUGGCGUAAUGGGAACGCGUCUCCCUCCUAAGGAGAAGACUGGGGGUUCGAGUCCCGUACGGAACG | 0.69
12 | GUUCCGUUGGCGUAAUGGGAACGCGUCUCCCUCCUAAGGAGACGACUGCGGGCUGGAGUCCCGUACGGAUCG | ≤ 0.5
13 | GUUCCGUUGGCGUAAUGGGUACGCGUCUCCCUCCUAAGGAGAAGACUGCGGGUUCAAGUCCCGUACGGAACG | 0.789
14 | GUUCCGUUGGCGUAAUGGGAAUGCGUCUCCUUCCUAAGGUGAAGACUGCGGGUUCGAGUCCCGUACGGAACG | 0.586
15 | GUUCCGUUGGCGUAAUGGGAACGCGUCUCCCUCCUCAGGAGAAGACUGCGGGUUCGAGUCCCGUACGGAACG | 0.529
16 | GUUCCGUUGGCGUAAUGGCAACGCGUCUCCCUCCUAAGGAGAAGACUGCGGGUUCGAGUCCCGAACGGAACG | 0.898
17 | GUUCCGUUGGCGUAAUGGCAACGCGUCUCCCUCCUAAGGAGAAGACUGCGGGUUCGAGUCCCGGACGGAACG | 0.789
18 | GUUCCGUUGGCGUAAUGGCAACGCGUCUCCCUCCUAAGGAGAAGACUGCGGGUUCGAGUCCCGCACGGAACG | 0.893
19 | GUUCCGUUGGCGUAAUGGGAACGCGUGUCCCUCAUAAGGAGUAGACUGCGGGUUCGAGUCCCGUACGGAACG | ≤ 0.5
20 | GUUCCGUUGGCGUAAUGGGAACGCGUCUUCCUCCUAAGCAGUAGACUGCGGGUUCGAGUCCCGUACAGAACG | 0.537
21 | GUUCCGUUGGCGUAAUGGGAUCGCGUCUCCCUACUAAGGAGAAGACUGAGGGUUCGAGUCCCGUACGGAACG | ≤ 0.5
22 | GUUCCGUUGGCGUAAUGGGAACGCGUCUCCCUCCUAAGGAGAUGACUGCGGGUUCGAGUCCCGUACGGACCG | 0.716
23 | GUUCCGUUGGCGUAAUGGGAACGCGUCUCCCUCCUAGGGAGAAGACUGCGGGUUCGGGUCCCGUACGGAUCG | ≤ 0.5
24 | GUUCCGUUGGCGUAAUGGGAACGCGUCUCCCUCCUAAGGAGACGACUGUGGGCUGGAGUCCCGUACGGAACG | ≤ 0.5
25 | GUUCCGUUGGCGUAAUGGGAACGCGUCUUCCUCCUAAGGCGAAGACUGCGGGUUCGAGUCCCGUACGGAACG | 0.52

Row | Variant | yeast fitness
26 | GUUCCGUUGGCGUAAUGGGAACGCGUCUCCCUCCUAAGGAGAAGACUGCGGGUUCGAGUCCCGUGCGGACCG | 0.733
27 | GUUCCGUUGGCGUAAUGGGAACGCGUCUCCCUCCUAAGGAGAAGACUGUGGGUUCGAGUCCCGUACGGCACG | ≤ 0.5
28 | GUUCCGUUGGCGUAAUGGGAACGCGUCUACCUCCUAAGGAGAAGACUGCGGGUUCGAGUCCCGUACGGAACG | 0.56
29 | GUUCCGUUGGCGUAAUGGGAACGCGUCUCCCUCCUAAGGAGACGACUGCGGGCUGGAGUCCCGUAUGGAACG | ≤ 0.5
30 | GUUCCGUUGGCGUAAUGGGAACGCGUCUCCCUUCUAAGGCGAAGCCUGCGGGUUCGAGUCCCGUACGGAACG | ≤ 0.5
31 | GUUCCGUUGGCGUAAUGGGAACGCGUCUCCAUCCUAAGCAGAAGACUGCGGGUUCGAGUCCGGUACGAAACG | ≤ 0.5
32 | GUUCCGUUGGCGUAAUGGGAACGCGUCUCCCUCCUAAGGAGAAGACUGCGGGUUCGGGUCCCGUACGGAUCG | 0.731
33 | GUUCCGUUGGCGUAAUGGCAACGCGUCUCCCUCCUAAGGAGAAGACUGCGGGCUCAAGUCCCGUACGGAACG | 0.622
34 | GUUCCGUUGGCGUAAUGGGAACGCGUCUCCCUCCUAAGGAGAAGACUGCGGGUUCGAGUCCCGUACGGAACG | 0.975
35 | GUUCCGUUGGCGUAAUGGGUACGCGUCUCCCUCCUAAGGAGAAGACUGCGGGGUCGAGUCCCGUACGGAACG | ≤ 0.5
36 | GUUCCGUUGGCGUAAUGGGAACGCGUCUCCCUUUUAAGGAGAAGACUGCGGGUUCGAGUCCCGUACGGAACG | ≤ 0.5
37 | GUUCCGUUGGCGUAAUGGGAAGGCGUCUCCCUCUUAAGGAGAAGACUGCGGGUUCGAGUCCCGUACGGAACG | 0.559
38 | GUUCCGUUGGCGUAAUGGGAACGCGUCUCCCUCCUAGGGAGAAGACUGCGGGUUCGAGUCCCGUAUGGUACG | 0.691
39 | GUUCCGUUGGCGUAAUGGGAACGCGUCUCCCUCCUAAGGAGAAGACUGUGGGUUCGAGUACCGUACGGAACG | ≤ 0.5
40 | GUUCCGUUGGCGUAAUGGGAAUGCGUCUCCUUCCUAAGGUGAAGACUGCGGGUUGGAGUCCCGUCCGGAACG | ≤ 0.5
41 | GUUCCGUUGGCGUAAUGGGAAUGCGUCUCCCUCCUAAGGAGAAGACUGCGGGUUCGAGUCCCGUACGGAGCG | 0.624
42 | GUUCCGUUGGCGUAAUGGGAACGCGUCUCACUCCUAAGGAGAAGUCUGCGGGUUCGACUCCCGUACGGUACG | ≤ 0.5
43 | GUUCCGUUGGCGUAAUGGGAACGCGUCUCUCUCCUAAGGAGAAGACUGCGGGUUCGAGUCCGGUACGGAACG | 0.603
44 | GUUCCGUUGGCGUAAUGGGAACGCGUCUCCCUCCUAAGGAGAAGACUGUUGGUUCGAGUCCCGUACGGAACG | ≤ 0.5
45 | GUUCCGUUGGCGUAAUGGGAACGCGUCUUCCUCCUAAGGCGAAGACUGCGGGUUCGAGUCCCGUGCGGAACG | ≤ 0.5
46 | GUUCCGUUGGCGUAAUGGGAACGCGUCUCACUCCUAAGGAGAAGUCUGCGGGUUCAACUCCCGUACGGUACG | ≤ 0.5
47 | GUUCCGUUGGCGUAAUGGGAACGCGUCUACCUCCUAAGGAGAAGACUGCGGGUACGAGUCCCGUACGGAACG | ≤ 0.5
48 | GUUCCGUUGGCGUAAUGGGAACGCGUCUCCCUCCUAAGGAGAAGACUGUGGGUUCGAGUACCGUAGGGAACG | ≤ 0.5
49 | GUUCCGUUGGCGUAAUGGGAAGGCGUCUCCCUCCUCAGGAGAAGACUGCGGGUUCGGGUACCGUAGGGAACG | ≤ 0.5
50 | GUUCCGUUGGCGUAAUGGGUACGCGUCUCCCUCCUAAGGAGAAGACUGCGGGUUCGACUCCCGUACGGAACG | 0.716

Row | Variant | yeast fitness
51 | GUUCCGUUGGCGUAAUGGGUACGCGUCUCUCUCCUAAGGAGAAGACUACGGGUUCGAGUCCCGUACGGAACG | 0.577
52 | GUUCCGUUGGCGUAAUGGCAACGCGUCUCCCUCCCAAGGAGAAGACUGCGGGUUCGAGUCCCGUACGGAACG | 0.81
53 | GUUCCGUUGGCGUAAUGGCAACGCGUCUCCCUCCUAAGGAGAAGACUGCGGGAUCGAGUCCCGUACGGAACG | 0.689
54 | GUUCCGUUGGCGUAAUGGCAACGCGUCUCCCUCCUAAGGAGAAGACUGCGGGCACGAGUCCCGUACGGAACG | ≤ 0.5
55 | GUUCCGUUGGCGUAAUGGGAACGCGUCUCCCUCCUAAGGAGAUGACUGCGGGUUCGAGUCGCGUACGGAACG | 0.559
56 | GUUCCGUUGGCGUAAUGGCAACGCGUCUCCCUCCAAAAGAGGAGACUGCGGGUUCGAGUCCCGUACGGGGCG | ≤ 0.5
57 | GUUCCGUUGGCGUAAUGGGAACGCGUCUUCCUCCUAAGGCGAAGACUGCGGGUUCGAGUGCAGUGCGGAACG | 0.525
58 | GUUCCGUUGGCGUAAUGGGCACGCGCCCCCCUCCUAAGGAGAAGACUGCGGGUUCGAGUCCCGUACGGAACG | ≤ 0.5
59 | GUUCCGUUGGCGUAAUGGGAAUGCGUCUCUUUCCUAAGGUGAAGACUGCGGGUUCGAGUCCCGUACAGAACG | ≤ 0.5
60 | GUUCCGUUGGCGUAAUGGCAACGCGUCUCCCUCCUAAGGAGAAGACCGCGGGUUCGAGUCCCGUACGGAACG | 0.905
61 | GUUCCGUUGGCGUAAUGGCAACGCGUCUCCCUCCUAAGGAGAAGACAGCGGGUUCGAGUCCCGUACGGAACG | 0.896
62 | GUUCCGUUGGCGUAAUGGGAACGCGUCUCACUCCUAAGGAGAUGACUGCGGGUUCGAGUCCCGUACGGAACG | 0.601
63 | GUUCCGUUGGCGUAAUGGGACCGCGUCUCCCUCCUAAGGAGAAGACUGCGGGUUGGAGACCCGUACGGAACG | ≤ 0.5
64 | GUUCCGUUGGCGUAAUGGGUACGCGUCUCCCUCCUAAGGAGAAGACUGCGGGUUCGAGUCCCGUACAGAACG | 0.743
65 | GUUCCGUUGGCGUAAUGGGAAUGCGUCUCCUUCCUAAGGUGAAGACUGCGGGUUCGAGUCCCGUACGGUACG | 0.569
66 | GUUCCGUUGGCGUAAUGGGAACGCGUCUCCCUCCUAAGGAGAAGCCUGCGGGUUCGAGUCCCGUACGGAUCG | 0.557
67 | GUUCCGUUGGCGUAAUGGGUACGCGUGUCCCUCCUAAGGAGAAGACUGCGGGUUCGAGUCCCGUAUGGAACG | ≤ 0.5
68 | GUUCCGUUGGCGUAAUGGGAACGCGUCUCCCUCCUAAGGAGAUGACUGCGGGUUCGAGUCCCGUGCGAAACG | 0.512
69 | GUUCCGUUGGCGUAAUGGGAUCGCGUCUCCCUCCUAAGGAGAAGAUUGCGGGUUCGAGUCCCGUACGGAACG | 0.809
70 | GUUCCGUUGGCGUAAUGGGAACGCGUUUCCCUCCUAGGGAGAAGACCGCGGGUUCGAGUCCCGUACGGAACG | ≤ 0.5
71 | GUUCCGUUGGCGUAAUGGGAACGCGUCUCCCUCCUAAGGAGAAGACUGCGGGUUCGAGUCCCGUACGGAGCG | 0.847
72 | GUUCCGUUGGCGUAAUGGGCACGCGCCUCCCUCCUAAGGAAAAGACUGCGGGUUCGAGUCCGGUACGGAACG | ≤ 0.5
73 | GUUCCGUUGGCGUAAUGGGAACGCGUCUCCCUCCUAAGGGGAAGACUGAGGGUUCGAGUCCCGUACGGAACG | ≤ 0.5
74 | GUUCCGUUGGCGUAAUGGGAACGCGUCUCCCUCCUAAGGAGAAGACUGUGGGUUCGAGUCCAGUACGGGACG | ≤ 0.5
75 | GUUCCGUUGGCGUAAUGGCAACGCGUCUCCCGCCUAAGGAGAAGACUGCGGGUUCGAGUCCCGUACGGAACG | 0.655
